The source of these data is PubChem BioAssay.

What is called viability is a read-out of living cells in per cent, often relative to untreated cells.

Unmarked numbers belong to inactive results. Results filed as inconclusive are left out. Active and inactive are the calls of the source.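 How the source made its calls, unless noted: active means RAM network inhibition above 8.4% in each of two replicates, 3 SD over the compound average; inconclusive means above 8.4% inhibition in only one replicate; inactive means 8.4% inhibition or less in each replicate.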

The nature of test [1]: S. cerevisiae growth inhibition in permissive medium (OD615), pilot counter-assay for S. cerevisiae lifespan shortening project, permissive growth control (AID 705;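 active means growth inhibition above 25% in both replicates, a cutoff set 3 SD above the mean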). As to conditions: OD615, 24 h, at 10 µM, active compounds read high. The essentials: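 System: S. cerevisiae with engineered DeaD lifespan system / Measured by: absorbance (optical density) at 615 nm / Read-out: reduction in yeast growth (OD615) / Times: 4 h cell pre-growth, 24 h exposure at 30 °C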

Test [2] can be described thus: S. cerevisiae growth inhibition in restrictive medium, OD615, pilot screen, restrictive growth control, yeast lifespan reduction project (AID 706;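 active means growth inhibition above a set limit, 3 SD over mean compound inhibition, in both replicates, cut at about 43% in these data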;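 further: modified DeaD lifespan yeast strain shifted to restrictive glucose medium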). As to conditions: OD615, 48 h, at 10 µM, active compounds read high. The essentials: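 System: Engineered S. cerevisiae DeaD strain | Buffer or medium: Glucose-based CSMM-D restrictive medium | Schedule: 4 h pre-incubation, 48 h exposure at 30 °C | Technique: Optical density at 615 nm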

The nature of test [3]: doxorubicin toxicity protection in MRP-1 cells – H69AR cells, CellTiter-Glo, duplicate, MRP-1 activator project, pilot screen (AID 807;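 active means viability increase at or above a cutoff of the median across tested compounds plus 3 SD, cut at about 8.5% in these data, passing the limit was not always enough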;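 further: compound pretreatment 18-22 h then 72 h combined with doxorubicin; 0% = doxorubicin alone and 100% = vehicle without doxorubicin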). As to conditions: H69AR viability with doxorubicin, CellTiter-Glo luminescence; at 10 µM; active compounds read high. On the technique in general: In ATP-based viability assays light output follows the ATP content of the culture.
Test [4] in a line: viability of HCT116 without oncogenic beta-catenin – human colon tumor cells, pilot screen (AID 823;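 active means cell viability at or below a set limit in both duplicate runs, the limit being the all-compound median minus 4 SD, cut at about 23% in these data, passing the limit was not always enough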;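 further: 0% = wells killed by 20 µM Hyamine and 100% = untreated DMSO cell wells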). As to conditions: HCT116 beta-catenin knockout viability, CellTiter-Glo, 60 h; at 10 µM; active compounds read low.
The nature of test [5]: viability of PTEN-null HCT116 cells – cell-based, HCT116 clonal line, CellTiter-Glo, pilot screen (AID 824;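 active means viability at or below 27.92% in each of two runs, the all-compound median minus 4 SD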;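 further: 0% = 20 µM Hyamine control and 100% = vehicle cell control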). As to conditions: HCT116 PTEN-deleted viability, 60 h, at 10 µM, active compounds read low.
A short description of test [6]: RAM signaling pathway blockade in yeast – S. cerevisiae, Pdr1DBD-CYC8 efflux-inhibited sensitized strain, primary screen (AID 1298).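 Further: 0% = DMSO untreated cells without growth and 100% = 10 µM 1-NA-PP1 full growth; higher means more yeast growth rescued from 5-FOA killing.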 As to conditions: S. cerevisiae cbk1-as DSE1-URA3 strain, 5-FOA growth OD615, 2 d; at 50 µM; active compounds read high.

Consider `Cn1c(=O)c2nnn(/N=C(\c3ccccc3)C3CC3)c2n(C)c1=O`, for which the growth inhibition in test [1] was -11.4%; in test [2], -15%. Besides, the viability increase in test [3] was -1.2%. Also, the viability in test [4] is 103%; in test [5] it was 98.7%. Moreover, the RAM network inhibition in test [6] is 2.84%.

As for `Cc1ccc(CN2CCNC(=O)C2CC(=O)O)cc1` (configuration not stated), the growth inhibition is 2.7% in test [1] and -8.03% in test [2]. For the same compound, the viability increase in test [3] is -1.2%. Also, the viability was 97.3% in test [4] and 92.4% in test [5]. For the same compound, in test [6], the RAM network inhibition was 0.83%.

As to `COC(=O)c1ccc(Nc2ncnc3c2cnn3-c2cccc(C)c2)cc1`, the growth inhibition was -13% in test [1] and -25.2% in test [2]. Also, the viability increase in test [3] was -3.78%. In addition, the viability in test [4] was 109%; in test [5] it was 93.4%. The RAM network inhibition in test [6] is 10.5%.

Consider `Cn1c(Cn2c(=O)sc3ccccc32)nnc1SCc1ccccc1`, for which the growth inhibition in test [1] was -3.71%; in test [2] it was -6.89%. Also, the viability increase in test [3] is 0.76%. The viability in test [4] was 72.9%; in test [5], 71.2%. Besides, in test [6], the RAM network inhibition is 4.4%.

With `O=C(CSc1oc(-c2ccccc2)nc1S(=O)(=O)c1ccc(F)cc1)NCC1CCCO1` (configuration not stated), the figures for the growth inhibition in test [1] and in test [2] were 4.64% and 0.925%, respectively. In addition, the viability increase in test [3] is -3.53%. For the same compound, the results for the viability in test [4] and in test [5] were 86.3% and 89%, respectively. In test [6], the RAM network inhibition was 2.32%.

Regarding `O=C(Nc1c(C(=O)Nc2ccccc2)cnn1-c1ccccc1)c1ccco1`, the results for the growth inhibition in test [1] and in test [2] were -3.7% and -2.03%, respectively. Moreover, in test [3], the viability increase was -4.51%. For the same compound, the viability in test [4] was 94.4%; in test [5] it was 94.3%. The RAM network inhibition in test [6] is 2.51%.

Take `CCOC(=O)c1c(CN2CCCCC2)n(C)c2cc(Br)c(O)c(CN(C)C)c12`: the figures for the growth inhibition in test [1] and in test [2] were -16.8% and 5.7%, respectively. The viability increase in test [3] is -2.65%. The viability was 75.7% in test [4] and 79.5% in test [5]. The RAM network inhibition in test [6] was 0.94%.

Turning to `COc1ccc(CCn2c(N)c(S(=O)(=O)c3cccs3)c3nc4ccccc4nc32)cc1OC`, the growth inhibition is -4.55% in test [1] and -27.6% in test [2]. In addition, the viability increase in test [3] is -2.53%. The viability in test [4] is 91.6%; in test [5], 85.1%. In test [6], the RAM network inhibition was 8.59%.

As for `Cc1ccc2oc(=O)c3cnn(CC(=O)NCCc4ccsc4)c3c2c1`, the values for the growth inhibition in test [1] and in test [2] were 3.75% and -1.42%, respectively. Also, in test [3], the viability increase was -2.89%. The viability in test [4] is 90.7%; in test [5] it was 85.7%. In addition, in test [6], the RAM network inhibition was 3.42%.

In the case of `CCN(CC)CCn1c(=S)[nH]c2ccccc2c1=O`, the growth inhibition in test [1] was -8.59%; in test [2], 6.18%. Further, the viability increase in test [3] was -1.56%. The viability is 103% in test [4] and 98.1% in test [5]. Besides, the RAM network inhibition in test [6] is 6.58%.

Consider `CCCc1cc(C(=O)NCCc2ccc(OC)c(OC)c2)no1`, for which the growth inhibition in test [1] was 1.33%; in test [2], 4.92%. Further, the viability increase in test [3] is -1.89%. Further, the figures for the viability in test [4] and in test [5] were 106% and 97.2%, respectively. The RAM network inhibition in test [6] is 3.29%.

`CC(=O)c1cccc(NC(=O)CCS(=O)(=O)c2cccc3nonc23)c1`: the results for the growth inhibition in test [1] and in test [2] were -9.88% and -7.91%, respectively. The viability increase in test [3] is -3.46%. The results for the viability in test [4] and in test [5] were 93.5% and 93.2%, respectively. The RAM network inhibition in test [6] is 3.02%.

`Cc1cc2cc(CNC(=O)C3CCCC3)ccc2n1C`: the growth inhibition in test [1] was -3.94%; in test [2], -10.2%. The viability increase in test [3] is 0.45%. The results for the viability in test [4] and in test [5] were 103% and 91%, respectively. Moreover, the RAM network inhibition in test [6] was 2.97%.

With `Cc1ccc(C2CC(=O)NC(SCCC(C)C)=C2C#N)cc1` (configuration not stated), the growth inhibition in test [1] is -9.08%; in test [2] it was -2.19%. Besides, in test [3], the viability increase was -4.1%. Moreover, the viability in test [4] is 96.8%; in test [5], 78.9%. The RAM network inhibition in test [6] is 9.74%.

Consider `Cc1cc2cc(CNC(=O)c3ccc(S(=O)(=O)N4CCOCC4)cc3)ccc2[nH]1`, for which the growth inhibition in test [1] was -5.21%; in test [2], -10.8%. The viability increase in test [3] is 0.86%. The results for the viability in test [4] and in test [5] were 99.5% and 96.2%, respectively. For the same compound, the RAM network inhibition in test [6] was 5.69%.

As to `CC(C)c1ccc(OC(=O)NCCO)cc1`, the growth inhibition in test [1] was 4.54%; in test [2] it was -4.21%. Besides, in test [3], the viability increase is 0.33%. The viability in test [4] is 98.9%; in test [5], 104%. The RAM network inhibition in test [6] was 4.79%.

As to `CCC(=O)N1c2ccccc2-c2nnc(SC)nc2OC1c1ccc(OC)c(OC)c1` (configuration not stated), the growth inhibition in test [1] was -7.65%; in test [2] it was -7.5%. Besides, the viability increase in test [3] was -2.71%. The viability in test [4] was 102%; in test [5] it was 94.1%. In addition, the RAM network inhibition in test [6] is 1.85%.

Turning to `COc1ccc(-n2c(SCC(=O)Nc3ccc4c(c3)OCO4)nc3c(c2=O)SCC3)cc1`, the growth inhibition was -15.7% in test [1] and -12.5% in test [2]. Also, the viability increase in test [3] was -2.51%. For the same compound, the viability is 98.2% in test [4] and 81.2% in test [5]. In test [6], the RAM network inhibition was 8.27%.

As to `COC(=O)c1cc(=O)[nH]c(SCc2cccc(C)c2)n1`, the growth inhibition in test [1] was -9.72%; in test [2], -0.94%. In test [3], the viability increase was -3.27%. For the same compound, the viability is 102% in test [4] and 101% in test [5]. In test [6], the RAM network inhibition was 6.8%.

Take `COc1ccc(-c2cc(C(F)(F)F)nc(S(C)(=O)=O)n2)cc1OC`: the values for the growth inhibition in test [1] and in test [2] were -23.4% and -9.75%, respectively. Moreover, in test [3], the viability increase was -7.11%. Besides, the values for the viability in test [4] and in test [5] were 14.5% (active) and 48.7%, respectively. The RAM network inhibition in test [6] is -0.26%.

Consider `CCOC(=O)c1c(C)[nH]c(C(=O)COc2ccc3c(c2)OCO3)c1C`, for which the values for the growth inhibition in test [1] and in test [2] were 1.84% and -1.24%, respectively. For the same compound, in test [3], the viability increase is -2.79%. For the same compound, the viability is 91.2% in test [4] and 87.5% in test [5]. Besides, the RAM network inhibition in test [6] is 5.07%.

With `CCOC(=O)CNc1nc(C(C)(C)C)nc2c1nnn2Cc1ccccc1Cl`, the growth inhibition in test [1] was 1.73%; in test [2], -3.68%. For the same compound, the viability increase in test [3] is -1.19%. Also, the viability was 78% in test [4] and 76.2% in test [5]. In addition, the RAM network inhibition in test [6] was 9.74%.
